Results published in ChEMBL document CHEMBL4680104, “Structure-Based Optimization of Small-Molecule Inhibitors for the β-Catenin/B-Cell Lymphoma 9 Protein-Protein Interaction” (J Med Chem, 2018).
pIC50, pKi: −log10 of the molar value. Activity calls are given as the source filed them. The calls are words filed in the database; no cut-off is given here.

What was measured:
[1] = biological target: T1, beta-catenin-B-cell lymphoma 9 protein complex (Homo sapiens, UniProt P35222); test: Inhibition of protein interaction between C-terminal 6x-histidine tagged full-length beta-catenin (1 to 781 residues) (unknown origin)/N-terminal biotinylated human BCL9 ( 350 to 375 residues) incubated for 1 hr by Alpha-screen competitive inhibition assay; assay type: protein-complex assay
T1 sequence (P35222 whole entry): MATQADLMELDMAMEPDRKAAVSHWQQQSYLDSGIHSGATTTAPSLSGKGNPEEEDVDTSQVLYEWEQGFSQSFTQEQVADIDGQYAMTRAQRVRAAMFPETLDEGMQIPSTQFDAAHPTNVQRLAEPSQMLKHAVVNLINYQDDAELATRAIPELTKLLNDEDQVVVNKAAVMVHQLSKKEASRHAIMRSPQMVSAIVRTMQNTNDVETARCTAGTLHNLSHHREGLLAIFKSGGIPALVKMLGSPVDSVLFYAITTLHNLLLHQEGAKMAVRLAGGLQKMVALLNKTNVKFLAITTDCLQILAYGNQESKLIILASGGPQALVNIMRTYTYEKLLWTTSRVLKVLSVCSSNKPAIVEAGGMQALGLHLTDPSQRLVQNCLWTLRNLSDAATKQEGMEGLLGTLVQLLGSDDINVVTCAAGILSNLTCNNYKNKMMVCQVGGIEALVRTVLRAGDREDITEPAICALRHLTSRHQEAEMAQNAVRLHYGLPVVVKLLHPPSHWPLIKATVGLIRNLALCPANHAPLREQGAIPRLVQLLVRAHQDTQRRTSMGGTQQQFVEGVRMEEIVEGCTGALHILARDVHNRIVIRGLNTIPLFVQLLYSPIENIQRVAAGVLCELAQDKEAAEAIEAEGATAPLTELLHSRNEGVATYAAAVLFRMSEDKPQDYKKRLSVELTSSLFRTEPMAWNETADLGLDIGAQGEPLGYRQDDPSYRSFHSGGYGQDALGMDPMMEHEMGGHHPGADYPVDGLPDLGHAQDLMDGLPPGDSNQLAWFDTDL
T1 sequence (O00512 whole entry): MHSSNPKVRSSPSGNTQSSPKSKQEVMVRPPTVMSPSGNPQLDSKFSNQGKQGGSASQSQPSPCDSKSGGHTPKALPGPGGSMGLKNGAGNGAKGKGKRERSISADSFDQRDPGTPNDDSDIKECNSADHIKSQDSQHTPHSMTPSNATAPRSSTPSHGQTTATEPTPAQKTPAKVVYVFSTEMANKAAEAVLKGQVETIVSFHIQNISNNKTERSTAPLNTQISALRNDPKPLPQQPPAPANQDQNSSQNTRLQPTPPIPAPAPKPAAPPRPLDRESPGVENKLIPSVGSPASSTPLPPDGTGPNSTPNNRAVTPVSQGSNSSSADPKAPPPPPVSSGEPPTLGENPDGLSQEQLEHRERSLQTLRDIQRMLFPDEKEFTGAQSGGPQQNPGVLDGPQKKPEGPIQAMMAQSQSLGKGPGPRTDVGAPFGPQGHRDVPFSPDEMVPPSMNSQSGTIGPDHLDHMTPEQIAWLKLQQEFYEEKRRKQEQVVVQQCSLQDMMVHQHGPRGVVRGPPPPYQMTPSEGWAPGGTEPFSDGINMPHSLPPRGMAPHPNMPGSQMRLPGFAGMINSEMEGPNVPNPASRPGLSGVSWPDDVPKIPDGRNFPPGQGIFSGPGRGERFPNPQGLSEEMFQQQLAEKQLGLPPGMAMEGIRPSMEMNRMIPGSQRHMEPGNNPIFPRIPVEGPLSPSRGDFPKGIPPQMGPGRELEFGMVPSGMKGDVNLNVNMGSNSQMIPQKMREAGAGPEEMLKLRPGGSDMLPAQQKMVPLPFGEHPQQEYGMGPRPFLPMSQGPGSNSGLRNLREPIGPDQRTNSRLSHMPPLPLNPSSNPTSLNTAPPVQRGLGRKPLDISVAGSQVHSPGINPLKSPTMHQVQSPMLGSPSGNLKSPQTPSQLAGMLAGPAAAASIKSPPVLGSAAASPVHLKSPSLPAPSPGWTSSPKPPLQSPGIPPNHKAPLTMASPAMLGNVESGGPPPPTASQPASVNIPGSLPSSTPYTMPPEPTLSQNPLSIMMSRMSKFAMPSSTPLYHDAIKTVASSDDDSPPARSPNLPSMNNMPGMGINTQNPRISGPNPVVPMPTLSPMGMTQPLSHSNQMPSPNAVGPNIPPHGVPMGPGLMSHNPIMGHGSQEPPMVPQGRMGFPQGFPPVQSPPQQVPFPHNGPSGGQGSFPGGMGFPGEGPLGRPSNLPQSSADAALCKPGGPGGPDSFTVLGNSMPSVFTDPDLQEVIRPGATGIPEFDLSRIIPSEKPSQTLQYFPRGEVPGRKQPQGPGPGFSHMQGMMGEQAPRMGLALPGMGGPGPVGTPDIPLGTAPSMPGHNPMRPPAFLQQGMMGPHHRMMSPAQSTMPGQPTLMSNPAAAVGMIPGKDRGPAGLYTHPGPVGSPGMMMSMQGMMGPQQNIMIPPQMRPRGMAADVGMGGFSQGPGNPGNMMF
Outline: (§1)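 Full-length β-catenin (residues 1–781) with a C-terminal His6 tag was expressed in E. coli BL21(DE3) after IPTG induction at 20 °C. It was purified by Ni-NTA, anion-exchange and size-exclusion chromatography. For the assay, 40 nM β-catenin was preincubated for 30 min at 4 °C with 5 nM biotinylated BCL9 or 10 nM biotinylated E-cadherin. Inhibitor was then added for 1 h at 4 °C, followed by 10 μg/mL donor and acceptor beads for 1 h at 4 °C. IC50 was obtained by nonlinear fit and converted to Ki by the Nikolovska-Coleska method. Triplicate, mean ± SD.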

[2] = tested on: SW480; test: Cytotoxicity in human SW480 cells assessed as reduction in cell viability incubated for 72 hrs by MTS assay; assay type: functional, cell-based; conditions: SW480, 72 h
Outline: (§2)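 Cells seeded at 5 × 10^3 cells/well, kept overnight at 37 °C, then exposed to inhibitors at various concentrations for 72 h. Viability read with a freshly mixed PMS (0.92 mg/mL) : MTS (2 mg/mL) reagent at 1:19, incubated 3 h at 37 °C, A490 measured. […] Triplicate; mean ± SD.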

[3] = tested on: HCT-116; test: Cytotoxicity in human HCT-116 cells assessed as reduction in cell viability incubated for 72 hrs by MTS assay; assay type: functional, cell-based; conditions: HCT-116, 72 h; outline: as §2
[4] = biological target: T1, beta-catenin-B-cell lymphoma 9 protein complex; test: Inhibition of protein interaction between beta-catenin (unknown origin)/BCL9 in human SW480 cells transfected with beta-catenin assessed as reduction in Wnt/beta-catenin transactivation incubated for 24 hrs by Wnt-responsive TOP-Flash luciferase reporter assay; assay type: cell-based
[5] = tested on: SW480; test: Cytotoxic activity in human SW480 cells at 800 uM incubated for 4 hrs by LDH release assay; assay type: cell-based; conditions: sw480, 4 h
Outline: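 SW480 cells were seeded at 2 × 10^4 cells/well and kept overnight at 37 °C. They were then exposed to a range of inhibitor concentrations for 4 h. LDH in the culture supernatant was measured with a diagnostic kit by absorbance at 490 nm. Percent cytotoxicity was calculated from experimental release against maximum release, with background subtracted. Run in triplicate.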

[6] = Inhibition of protein interaction between C-terminal 6x-histidine tagged full-length beta-catenin (1 to 781 residues) (unknown origin)/N-terminal biotinylated human E-cadherin (824 to 877 residues) incubated for 1 hr by Alpha-screen competitive inhibition assay; outline: as §1
[7] = tested on: A549; test: Cytotoxicity in human A549 cells assessed as reduction in cell viability incubated for 72 hrs by MTS assay; assay type: functional, cell-based; conditions: A549, 72 h; outline: as §2
[8] = biological target: T1, beta-catenin-B-cell lymphoma 9 protein complex; test: Inhibition of protein interaction between beta-catenin (unknown origin)/BCL9 in HEK293 cells transfected with beta-catenin assessed as reduction in Wnt/beta-catenin transactivation incubated for 24 hrs by Wnt-responsive TOP-Flash luciferase reporter assay; assay type: cell-based
Outline: (§3)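 HEK293 cells were cotransfected using FuGENE6 with 45 ng TOPFlash or FOPFlash reporter, 135 ng pcDNA3.1-β-catenin and 20 ng pCMV-RL normalization reporter. After 24 h in DMEM with 10% FBS at 37 °C, inhibitors or DMSO were added for 24 h. Reporter activity was read with a dual luciferase system, normalized, and compared with DMSO-treated cells. Triplicate.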

[9] = biological target: T2, beta-catenin-B-cell lymphoma 9 protein complex (Homo sapiens) (UniProt P35222+O00512); test: Inhibition of protein interaction between beta-catenin (unknown origin)/BCL9 in HEK293 cells transfected with beta-catenin assessed as reduction in Wnt/beta-catenin transactivation incubated for 24 hrs by Wnt-responsive FOP-Flash luciferase reporter assay; assay type: cell-based; outline: as §3
[10] = biological target: T2, beta-catenin-B-cell lymphoma 9 protein complex (Homo sapiens); test: Inhibition of protein interaction between beta-catenin (unknown origin)/BCL9 in human HEK293 cells transfected with beta-catenin assessed as reduction in Wnt/beta-catenin transactivation incubated for 24 hrs by Wnt-responsive FOP-Flash luciferase reporter assay
[11] = tested on: MDA-MB-231; test: Cytotoxicity in human MDA-MB-231 cells assessed as reduction in cell viability incubated for 72 hrs by MTS assay; assay type: functional, cell-based; conditions: MDA-MB-231, 72 h
Outline: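 Triple-negative breast cancer line seeded at 5 × 10^3 cells/well, held overnight at 37 °C, then exposed to inhibitor over a concentration range for 72 h. Viability read out with a fresh 1:19 mix of PMS (0.92 mg/mL) and MTS (2 mg/mL), incubated 3 h at 37 °C, A490 measured.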

[12] = Effect on HPRT mRNA expression in human SW480 cells at 5 uM incubated for 24 hrs by qPCR analysis relative to control; assay type: ADME, cell-based; conditions: read-out: FC
Outline: (§4)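 SW480 cells at 1 × 10^6/mL were treated with inhibitor for 24 h. Total RNA was extracted with TRIzol and cDNA made by first-strand synthesis. SYBR green qPCR used human HPRT primers, with CT values normalised to GAPDH as internal reference. Performed in triplicate.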

[13] = Effect on HPRT mRNA expression in human SW480 cells at 10 uM incubated for 24 hrs by qPCR analysis relative to control; assay type: ADME, cell-based; conditions: read-out: FC; outline: as §4
[14] = Effect on HPRT mRNA expression in human SW480 cells at 20 uM incubated for 24 hrs by qPCR analysis relative to control; assay type: ADME, cell-based; conditions: read-out: FC; outline: as §4
[15] = Inhibition of protein interaction between beta-catenin D145A mutant (unknown origin)/N-terminal biotinylated human BCL9 ( 350 to 375 residues) incubated for 1 hr by Alpha-screen competitive inhibition assay
[16] = Inhibition of protein interaction between beta-catenin D145A/E155A mutant (unknown origin)/N-terminal biotinylated human BCL9 ( 350 to 375 residues) incubated for 1 hr by Alpha-screen competitive inhibition assay
[17] = Inhibition of protein interaction between beta-catenin K181A mutant (unknown origin)/N-terminal biotinylated human BCL9 ( 350 to 375 residues) incubated for 1 hr by Alpha-screen competitive inhibition assay

Row | SMILES | pKi [1] | pIC50 [2] | pIC50 [3] | pIC50 [4] | Activity [5] | pIC50 [7] | pIC50 [8] | also measured
1 | Cl.Cl.O=C(O)c1ccc(-c2cc(NC(=O)c3ccc(O[C@H]4CCNC4)c(-c4ccc(F)c(F)c4)c3)ccc2O[C@H]2CCNC2)cc1 | 5.43 | < 3.40 | < 3.40 | 3.41 | Non-Toxic |  |  | 
2 | CC(=O)Nc1cccc(-c2cc(NC(=O)c3ccc(O[C@H]4CCNC4)c(-c4ccc(F)c(F)c4)c3)ccc2O[C@H]2CCNC2)c1.Cl.Cl | 5.28 | 3.80 |  |  | Non-Toxic |  |  | 
3 | Cl.Cl.NC(=O)c1cccc(-c2cc(NC(=O)c3ccc(O[C@H]4CCNC4)c(-c4ccc(F)c(F)c4)c3)ccc2O[C@H]2CCNC2)c1 | 5.25 | 3.72 |  |  | Non-Toxic |  |  | 
4 | Cl.Cl.O=C(Nc1ccc(O[C@@H]2CCNC2)c(-c2cccc(-c3nn[nH]n3)c2)c1)c1ccc(O[C@H]2CCNC2)c(-c2ccc3ccsc3c2)c1 |  | 3.82 | 3.62 | 4.37 | Non-Toxic | 3.37 | 4.30 | pKi [6]: < 3.04; inhibition [9]: inactive; inhibition [10]: inactive
5 | Cl.Cl.Fc1ccc(-c2cc(-c3ccc4cc(O[C@H]5CCNC5)c(-c5ccc(F)c(F)c5)cc4n3)ccc2O[C@H]2CCNC2)cc1 |  | 5.44 | 5.02 | 4.92 | Non-Toxic | 4.64 | 4.59 | pIC50 [11]: 4.82; inhibition [9]: Active; fold induction at 5 µM [12]: 0.369; fold induction at 10 µM [13]: 0.319; fold induction at 20 µM [14]: 0.0612; inhibition [10]: Active
6 | Cl.Cl.O=C(Nc1ccc(O[C@H]2CCNC2)c(-c2cccc(-c3nn[nH]n3)c2)c1)c1ccc(O[C@H]2CCNC2)c(-c2ccc(F)c(F)c2)c1 | 6.00 | 3.85 | 3.72 |  | Non-Toxic | 3.39 |  | pKi [15]: 5.19; pKi [16]: 4.74; pKi [17]: 5.31; pIC50 [11]: 4.04
7 | Cl.Cl.O=C(O)c1cccc(-c2cc(NC(=O)c3ccc(O[C@H]4CCNC4)c(-c4ccc(F)c(F)c4)c3)ccc2O[C@H]2CCNC2)c1 | 5.27 | < 3.40 | < 3.40 | 3.43 | Non-Toxic |  |  | 
8 | Cl.Cl.O=C(Nc1ccc(O[C@H]2CCNC2)c(-c2ccc(-c3nn[nH]n3)cc2)c1)c1ccc(O[C@H]2CCNC2)c(-c2ccc(F)c(F)c2)c1 | 5.34 | 4.07 |  |  | Non-Toxic |  |  | 
9 | Cl.Cl.NS(=O)(=O)c1ccc(-c2cc(NC(=O)c3ccc(O[C@H]4CCNC4)c(-c4ccc(F)c(F)c4)c3)ccc2O[C@H]2CCNC2)cc1 | 5.25 | 3.66 |  | < 3.70 | Non-Toxic |  | < 3.70 | 
10 | Cl.Cl.O=C(O)c1ccc(F)c(-c2cc(NC(=O)c3ccc(O[C@H]4CCNC4)c(-c4ccc(F)c(F)c4)c3)ccc2O[C@H]2CCNC2)c1 | 4.92 | < 3.40 | < 3.40 | < 3.40 | Non-Toxic |  |  | 
